Laboratory results published in ChEMBL document CHEMBL1759935, “Pharmacokinetic optimisation of novel indole-2-carboxamide cannabinoid CB1 antagonists” (Bioorg Med Chem Lett, 2011).
pIC50, pKi: −log10 of the molar value.

Columns and labels:
Cannabinoid receptor 1 [1] = biological target: T1, Cannabinoid receptor 1 (Homo sapiens, UniProt P21554); assay: Antagonist activity against human CB1 receptor; format: functional
[2] = Intrinsic clearance in human liver microsomes in presence of UGT; format: ADME, Microsome
How it was run: (§1)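 UGT pathway: human gut or liver microsomes at 0.5 mg protein/mL with 2 mM UDPGA, alamethicin and 1 mM MgCl2, pH 7.1. Compound depletion measured by LC–MS/MS in duplicate time-course incubations; intrinsic clearance expressed per mg protein.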

[3] = Intrinsic clearance in human gut microsomes in presence of UGT; format: ADME, Microsome; how it was run: as §1
[4] = Intrinsic clearance in human gut microsomes in presence of NADPH; format: ADME, Microsome
How it was run: (§2)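 Pooled human microsomes (gut or liver) at 0.5 mg protein/mL with 1 mM NADPH, pH 7.4 (P450 pathway). Compound loss followed by LC–MS/MS in duplicate time-course incubations; intrinsic clearance given per mg protein.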

[5] = Intrinsic clearance in human liver microsomes in presence of NADPH; format: ADME, Microsome; how it was run: as §2
Cannabinoid receptor 2 = Cannabinoid receptor 2 (Homo sapiens, UniProt P34972); assay: Displacement of [3H]CP55940 from human recombinant CB2 receptor expressed in Sf9 cells
Chain of Cannabinoid receptor 2 (P34972 whole entry): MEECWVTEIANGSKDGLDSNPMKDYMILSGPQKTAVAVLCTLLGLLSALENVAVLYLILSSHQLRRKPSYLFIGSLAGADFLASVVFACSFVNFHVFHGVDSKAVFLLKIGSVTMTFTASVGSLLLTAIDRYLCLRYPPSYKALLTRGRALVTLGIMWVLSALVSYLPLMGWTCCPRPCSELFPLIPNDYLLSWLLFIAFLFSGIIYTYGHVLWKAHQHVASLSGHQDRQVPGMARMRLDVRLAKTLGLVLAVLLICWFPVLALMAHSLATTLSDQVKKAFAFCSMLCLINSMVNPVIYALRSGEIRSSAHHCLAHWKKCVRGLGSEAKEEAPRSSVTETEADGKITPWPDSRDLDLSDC
How it was run: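 Competition binding against [3H]CP55,940 on membranes from Sf9 cells expressing recombinant human CB2 receptor; run at least in duplicate.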

Canis familiaris = organism: Canis familiaris; assay: Clearance in dog; format: ADME, organism-based, Canis lupus familiaris; details: in vivo
[6] = Intrinsic clearance in rat liver microsomes in presence of NADPH; format: ADME, Microsome
How it was run: (§3)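 P450 pathway: compound depletion in duplicate time-course incubations of microsomes at 0.5 mg protein/mL with 1 mM NADPH, pH 7.4. Liver microsomes prepared in-house; small intestinal microsomes purchased. Loss measured by LC–MS/MS; CL_int expressed per mg microsomal protein.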

[7] = Intrinsic clearance in dog liver microsomes in presence of UGT; format: ADME, Canis lupus familiaris, Microsome
How it was run: (§4)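 UGT pathway: compound loss in duplicate time-course incubations of liver (prepared in-house) or small intestinal microsomes at 0.5 mg protein/mL, with 2 mM UDPGA, alamethicin and 1 mM MgCl₂ at pH 7.1. Detection by LC–MS/MS; CL_int expressed per mg microsomal protein.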

[8] = Intrinsic clearance in dog liver microsomes in presence of NADPH; format: ADME, Canis lupus familiaris, Microsome; how it was run: as §3
Mus musculus [9] = organism: Mus musculus; assay: Clearance in mouse; format: ADME, organism-based; details: in vivo
Rattus norvegicus = organism: Rattus norvegicus; assay: Clearance in rat; format: ADME, organism-based; details: in vivo
[10] = Intrinsic clearance in rat liver microsomes in presence of UGT; format: ADME, Microsome; how it was run: as §4
[11] = Bioavailability in mouse; format: ADME, organism-based; details: in vivo
[12] = Intrinsic clearance in mouse gut microsomes in presence of UGT; format: ADME, Microsome; how it was run: as §4
[13] = Intrinsic clearance in mouse liver microsomes in presence of NADPH; format: ADME, Microsome; how it was run: as §3
[14] = Intrinsic clearance in dog gut microsomes in presence of UGT; format: ADME, Canis lupus familiaris, Microsome; how it was run: as §4
Mus musculus [15] = assay: Inhibition of WIN55212-2-induced hypothermia in po dosed mouse assessed as change in rectal temperature administered 15 mins before WIN55212-2 challenge measured after 75 mins; format: functional; details: read-out: ID50 (the source's name)
How it was run: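 Antagonist or vehicle (5% mulgofen in saline, 10 mL/kg) given orally 75 min before rectal temperature reading. WIN 55,212-2 mesylate (10 mL/kg) given sc 60 min before the reading, at its time of maximal hypothermia. Metal probe with vaseline inserted about 1.5 cm; highest temperature stable for 10 s recorded. ID50 reported with confidence interval.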

Cannabinoid receptor 1 [16] = biological target: T1, Cannabinoid receptor 1; assay: biochemical; format: cell-based, CHO
[17] = Intrinsic clearance in mouse liver microsomes in presence of UGT; format: ADME, Microsome; how it was run: as §4
[18] = Intrinsic clearance in rat gut microsomes in presence of NADPH; format: ADME, Microsome; how it was run: as §3
[19] = Bioavailability in dog; format: ADME, organism-based, Canis lupus familiaris; details: in vivo
[20] = Intrinsic clearance in mouse gut microsomes in presence of NADPH; format: ADME, Microsome; how it was run: as §3
[21] = Intrinsic clearance in rat gut microsomes in presence of UGT; format: ADME, Microsome; how it was run: as §4
[22] = Intrinsic clearance in dog gut microsomes in presence of NADPH; format: ADME, Canis lupus familiaris, Microsome; how it was run: as §3
[23] = Bioavailability in rat; format: ADME, organism-based; details: in vivo

T1 sequence (P21554 whole entry): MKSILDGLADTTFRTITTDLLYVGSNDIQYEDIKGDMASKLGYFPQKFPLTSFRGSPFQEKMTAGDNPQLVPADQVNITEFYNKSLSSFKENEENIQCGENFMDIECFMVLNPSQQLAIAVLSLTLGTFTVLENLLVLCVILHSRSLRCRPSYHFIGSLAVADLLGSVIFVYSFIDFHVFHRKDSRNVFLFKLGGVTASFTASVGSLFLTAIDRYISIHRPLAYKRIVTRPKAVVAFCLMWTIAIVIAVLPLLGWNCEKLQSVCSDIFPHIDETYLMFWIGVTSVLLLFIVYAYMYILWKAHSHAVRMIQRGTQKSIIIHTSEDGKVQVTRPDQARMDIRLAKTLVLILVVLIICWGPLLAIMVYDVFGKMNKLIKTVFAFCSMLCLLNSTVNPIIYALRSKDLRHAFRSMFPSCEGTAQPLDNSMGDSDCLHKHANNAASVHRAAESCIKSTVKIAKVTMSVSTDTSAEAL

`COc1ccc(C(F)(F)F)cc1Cn1c(C(=O)NCC2(CO)CC2)cc2cc(C#N)ccc21` showed a pIC50 (Cannabinoid receptor 1 [1]) of 8.88, a microsomal CLint [2] of 7 µL/min/mg and a microsomal CLint [3] of 49 µL/min/mg. It also gave a microsomal CLint [4] of less than 6 µL/min/mg and a microsomal CLint [5] of 155 µL/min/mg.

In the case of `COc1ccc(C)cc1Cn1c(C(=O)NCC(C)(C)CO)cc2cc(C#N)ccc21`, the pIC50 (Cannabinoid receptor 1 [1]) was 9.12, the microsomal CLint [2] was 23 µL/min/mg and the microsomal CLint [3] was 64 µL/min/mg. It also gave a microsomal CLint [4] of less than 6 µL/min/mg and a microsomal CLint [5] of 191 µL/min/mg.

`CC(O)CCNC(=O)c1cc2cc(C#N)ccc2n1Cc1cccc(OC(F)(F)F)c1` (stereo unspecified) showed a pIC50 (Cannabinoid receptor 1 [1]) of 8.05, a microsomal CLint [2] of less than 6 µL/min/mg and a microsomal CLint [3] of less than 6 µL/min/mg. It also gave a microsomal CLint [4] of less than 6 µL/min/mg and a microsomal CLint [5] of 113 µL/min/mg.

With `COc1ccc(C(C)(C)C)cc1Cn1c(C(=O)NCC2(CO)CC2)cc2cc(C#N)ccc21` the pIC50 (Cannabinoid receptor 1 [1]) was 8.83, the microsomal CLint [2] was less than 6 µL/min/mg and the microsomal CLint [3] was 26 µL/min/mg. The microsomal CLint [4] was less than 6 µL/min/mg and the microsomal CLint [5] was 188 µL/min/mg.

In the case of `Cc1ccc(F)cc1Cn1c(C(=O)NCC2(CO)CCC2)cc2cc(C#N)ccc21`, the pIC50 (Cannabinoid receptor 1 [1]) was 8.31, the microsomal CLint [2] was 49 µL/min/mg and the microsomal CLint [3] was 175 µL/min/mg. The microsomal CLint [4] was less than 6 µL/min/mg and the microsomal CLint [5] was 190 µL/min/mg.

`COc1ccc(Br)cc1Cn1c(C(=O)NCC(C)(C)CO)cc2cc(C#N)ccc21` gave a pIC50 (Cannabinoid receptor 1 [1]) of 9.11, a microsomal CLint [2] of 23 µL/min/mg and a microsomal CLint [3] of 94 µL/min/mg. The microsomal CLint [4] was less than 6 µL/min/mg and the microsomal CLint [5] was 104 µL/min/mg.

In the case of `Cc1ccc(C(F)(F)F)cc1Cn1c(C(=O)NCCC(C)(C)O)cc2cc(C#N)ccc21`, the pKi (Cannabinoid receptor 2) was less than 5.00, the clearance (Canis familiaris) was 15 mL/min/kg and the microsomal CLint [6] was greater than 280 µL/min/mg. It also gave a microsomal CLint [7] of less than 6 µL/min/mg, a pIC50 (Cannabinoid receptor 1 [1]) of 8.29 and a microsomal CLint [2] of less than 6 µL/min/mg. It also gave a microsomal CLint [8] of 17 µL/min/mg, a microsomal CLint [3] of less than 6 µL/min/mg and a clearance (Mus musculus [9]) of 10 mL/min/kg. It also gave a clearance (Rattus norvegicus) of 200 mL/min/kg, a microsomal CLint [10] greater than 280 µL/min/mg and a bioavailability [11] of 31%. The microsomal CLint [12] was less than 6 µL/min/mg, the microsomal CLint [13] was 33 µL/min/mg and the microsomal CLint [14] was less than 6 µL/min/mg. It also gave an ED50 (Mus musculus [15]) of 1.16 µmol/kg, a pKi (Cannabinoid receptor 1 [16]) of 8.36 and a microsomal CLint [17] of less than 6 µL/min/mg. For the same compound, the microsomal CLint [18] was less than 6 µL/min/mg, the bioavailability [19] was 42% and the microsomal CLint [20] was less than 6 µL/min/mg. It also gave a microsomal CLint [21] of less than 6 µL/min/mg, a microsomal CLint [22] of less than 6 µL/min/mg and a microsomal CLint [4] of less than 6 µL/min/mg. For the same compound, the microsomal CLint [5] was 12 µL/min/mg and the bioavailability [23] was 2%.

In the case of `N#Cc1ccc2c(c1)cc(C(=O)NCCC(O)(C(F)(F)F)C(F)(F)F)n2Cc1cccc(OC(F)(F)F)c1`, the pIC50 (Cannabinoid receptor 1 [1]) was 8.22, the microsomal CLint [2] was 24 µL/min/mg and the microsomal CLint [3] was less than 6 µL/min/mg. The microsomal CLint [4] was less than 6 µL/min/mg and the microsomal CLint [5] was 20 µL/min/mg.

In the case of `COc1ccc(Cl)cc1Cn1c(C(=O)NCC2(CO)CCC2)cc2cc(C#N)ccc21`, the pIC50 (Cannabinoid receptor 1 [1]) was 8.59, the microsomal CLint [2] was 34 µL/min/mg and the microsomal CLint [3] was 179 µL/min/mg. It also gave a microsomal CLint [4] of less than 6 µL/min/mg and a microsomal CLint [5] of 196 µL/min/mg.

Work on `COc1ccc(OC(F)(F)F)cc1Cn1c(C(=O)NCC(C)(C)O)cc2cc(C#N)ccc21` yielded a pIC50 (Cannabinoid receptor 1 [1]) of 7.65, a microsomal CLint [2] of less than 6 µL/min/mg and a microsomal CLint [3] of 8 µL/min/mg. It also gave an ED50 (Mus musculus [15]) greater than 10 µmol/kg, a pKi (Cannabinoid receptor 1 [16]) of 8.26 and a microsomal CLint [4] of less than 6 µL/min/mg. The microsomal CLint [5] was less than 6 µL/min/mg.

Work on `COc1ccc(Cl)cc1Cn1c(C(=O)NCC(C)(C)CO)cc2cc(C#N)ccc21` yielded a pIC50 (Cannabinoid receptor 1 [1]) of 8.70, a microsomal CLint [2] of 10 µL/min/mg and a microsomal CLint [3] of 63 µL/min/mg. For the same compound, the microsomal CLint [4] was less than 6 µL/min/mg and the microsomal CLint [5] was 83 µL/min/mg.

`CC(C)(CO)CNC(=O)c1cc2cc(C#N)ccc2n1Cc1cccc(OC(F)(F)F)c1` showed a pKi (Cannabinoid receptor 2) of less than 5.00, a pIC50 (Cannabinoid receptor 1 [1]) of 8.74 and a microsomal CLint [2] of 20 µL/min/mg. For the same compound, the microsomal CLint [3] was 136 µL/min/mg, the ED50 (Mus musculus [15]) was 3.42 µmol/kg and the pKi (Cannabinoid receptor 1 [16]) was 9.10. It also gave a microsomal CLint [4] of less than 6 µL/min/mg and a microsomal CLint [5] of 62 µL/min/mg.

With `Cc1ccc(C(F)(F)F)cc1Cn1c(C(=O)NCC(C)(C)CO)cc2cc(C#N)ccc21` the pIC50 (Cannabinoid receptor 1 [1]) was 9.29, the microsomal CLint [2] was 16 µL/min/mg and the microsomal CLint [3] was 102 µL/min/mg. The microsomal CLint [4] was less than 6 µL/min/mg and the microsomal CLint [5] was 180 µL/min/mg.

With `Cc1ccc(C)c(Cn2c(C(=O)NCC(C)(C)CO)cc3cc(C#N)ccc32)c1` the pIC50 (Cannabinoid receptor 1 [1]) was 9.20, the microsomal CLint [2] was 29 µL/min/mg and the microsomal CLint [3] was 124 µL/min/mg. It also gave a microsomal CLint [4] of less than 6 µL/min/mg and a microsomal CLint [5] of 257 µL/min/mg.
